Drawing on ChEMBL document CHEMBL3877250, “Design, synthesis, and biological evaluation of (2E)-(2-oxo-1, 2-dihydro-3H-indol-3-ylidene)acetate derivatives as anti-proliferative agents through ROS-induced cell apoptosis” (Eur J Med Chem, 2016), this text covers inhibition of growth, IC50 and inhibition for eight compounds.

Broadly, the pIC50 is −log10 of the IC50, conventionally taken in molar units. Lower therefore signals a high IC50. In general, IC50 refers to the concentration at which inhibition is half-maximal. The low end stands for inhibition by little substance, the high end for a need for much substance.

Data set [1] can be described thus: Cytotoxicity against human MDA-MB-231 cells assessed as growth inhibition at 20 uM after 72 hrs by CCK-8 assay. The class given is functional. To be noted: MDA-MB-231, 72 h, read-out: GI. The method, boiled down:
(§1)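 Cells kept in RPMI 1640 with 10% heat-inactivated fetal calf serum and 1% streptomycin/penicillin at 37 °C, 5% CO2. After compound exposure, CCK-8 was added and cells were incubated 4 h at 37 °C, then absorbance was read at 450 nm. Viability is relative to untreated cells (100%). IC50 comes from nonlinear regression, mean of three separate determinations. Single-concentration screen at 20 µM.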
Background: Formazan colour is commonly taken as a measure of viable cells.

Data set [2] can be described thus: Cytotoxicity against human L02 cells. The format is toxicity, cell-based.
Data set [3] in a line: Cytotoxicity against human L02 cells assessed as growth inhibition at 20 uM after 72 hrs by CCK-8 assay. The format is toxicity, cell-based. The conditions noted are these: read-out: GI. The method, boiled down:
as §1

A short description of data set [4]: Cytotoxicity against human SW480 cells assessed as growth inhibition at 20 uM after 72 hrs by CCK-8 assay. The format is functional. The conditions noted are these: SW480, 72 h, read-out: GI. The method, boiled down:
as §1

Data set [5] in a line: Cytotoxicity against human SK-BR-3 cells assessed as growth inhibition at 20 uM after 72 hrs by CCK-8 assay. The format is functional. The conditions noted are these: SK-BR-3, 72 h, read-out: GI. The procedure, abridged: as §1
The nature of data set [6]: Cytotoxicity against human HL60 cells after 72 hrs by CCK-8 assay. To be noted: HL-60, 72 h. The class given is functional, cell-based. The method, boiled down:
as §1

Data set [7] is described as follows: Cytotoxicity against human Saos2 cells assessed as growth inhibition at 20 uM after 72 hrs by CCK-8 assay. The format is functional. The conditions noted are these: SAOS-2, 72 h, read-out: GI. The procedure, abridged: as §1
A short description of data set [8]: Antitumor activity against human HepG2 cells assessed as growth inhibition at 20 uM after 72 hrs by CCK-8 assay. The format is functional. To be noted: HepG2, 72 h, read-out: GI. The method, boiled down:
as §1

The nature of data set [9]: Cytotoxicity against human L02 cells after 72 hrs by CCK-8 assay. The format is toxicity, cell-based. The procedure, abridged:
as §1

Data set [10] is described as follows: Cytotoxicity against human HCT116 cells assessed as growth inhibition at 20 uM after 72 hrs by CCK-8 assay. The format is functional. To be noted: HCT-116, 72 h, read-out: GI. The method, boiled down: as §1
Data set [11] can be described thus: Cytotoxicity against human OVCAR3 cells assessed as growth inhibition at 20 uM after 72 hrs by CCK-8 assay. The class given is functional. The conditions noted are these: OVCAR-3, 72 h, read-out: GI. The procedure, abridged:
as §1

The nature of data set [12]: Cytotoxicity against human HL60 cells assessed as growth inhibition at 20 uM after 72 hrs by CCK-8 assay. To be noted: HL-60, 72 h, read-out: GI. The format is functional. The procedure, abridged: as §1
The nature of data set [13]: Cytotoxicity against human OVCAR3 cells after 72 hrs by CCK-8 assay. The class given is functional, cell-based. The conditions noted are these: OVCAR-3, 72 h. The procedure, abridged: as §1
Data set [14] is described as follows: Cytotoxicity against human HepG2 cells after 72 hrs by CCK-8 assay. The format is functional, cell-based. The conditions noted are these: HepG2, 72 h. The procedure, abridged:
as §1

Data set [15] is described as follows: Cytotoxicity against human SK-BR-3 cells after 72 hrs by CCK-8 assay. The format is functional, cell-based. To be noted: SK-BR-3, 72 h. The procedure, abridged: as §1
A short description of data set [16]: Cytotoxicity against human Saos2 cells after 72 hrs by CCK-8 assay. The conditions noted are these: SAOS-2, 72 h. The class given is functional, cell-based. The procedure, abridged: as §1
A short description of data set [17]: Cytotoxicity against human MDA-MB-231 cells after 72 hrs by CCK-8 assay. The format is functional, cell-based. To be noted: MDA-MB-231, 72 h. The method, boiled down:
as §1

Data set [18] is described as follows: Cytotoxicity against human HCT116 cells after 72 hrs by CCK-8 assay. The conditions noted are these: HCT-116, 72 h. The class given is functional, cell-based. The procedure, abridged:
as §1

Data set [19] in a line: Cytotoxicity against human SW480 cells after 72 hrs by CCK-8 assay. The class given is functional, cell-based. To be noted: SW480, 72 h. The method, boiled down:
as §1

pIC50: −log10 of the molar value.

As for `CN1C(=O)/C(=C/C(=O)OC(C)(C)C)c2ccccc21`, the inhibition of growth at 20 µM in data set [1] stood at 86.6%; in data set [4] it was 77.8%; in data set [5], 87.6%; in [7], 81.9%; in data set [8], 88.4%; in data set [10], 87.5%. For the same compound, the inhibition of growth at 20 µM in [11] was found to be 57.1%; in [12], 94.7%. Besides, the results for the pIC50 in [2] and in [6] were 4.91 and 5.56, respectively. Also, the inhibition at 72 h, 20 µM in data set [3] was 61.4%. This compound also displayed an IC50 at 72 h in [9] of 4.32 µM.

Take `CC(C)(C)OC(=O)/C=C1/C(=O)Nc2ccc(Cl)cc21`: the inhibition of growth at 20 µM in data set [1] was 87.6%; in data set [4], 78.5%; in [5], 87.6%; in [7], 82.3%; in [8], 87.1%; in [10] it was 89.7%. Besides, the inhibition of growth at 20 µM is 59.4% in [11] and 94.9% in [12]. The pIC50 in data set [2] was 5.21; in data set [13], 4.72; in data set [14] it was 5.05; in data set [15], 5.19; in data set [16], 5.19; in data set [6], 5.50. The pIC50 in data set [17] was 5.51; in data set [18], 5.26; in data set [19], 5.26. Moreover, in data set [3], the inhibition at 72 h, 20 µM was 63.3%. In addition, the IC50 at 72 h in [9] was 4.72 µM.

Turning to `CC(C)(C)OC(=O)/C=C1/C(=O)Nc2ccc([N+](=O)[O-])cc21`, the inhibition of growth at 20 µM in data set [1] is 86.9%; in data set [4], 77.9%; in data set [5], 87.9%; in [7], 82.8%; in data set [8], 88.2%; in data set [10], 88.1%. The inhibition of growth at 20 µM in [11] was 55.6%; in data set [12], 86.6%. The inhibition at 72 h, 20 µM in [3] was found to be 62%. In addition, in [6], the negative logarithm of the IC50 (pIC50) is 5.01. In addition, the IC50 at 72 h in [9] was determined as 3.82 µM.

`CC(C)(C)OC(=O)CC1C(=O)Nc2ccccc21` (configuration not stated): the inhibition of growth at 20 µM in data set [1] is 3.7%; in data set [4] it was 8.8%; in [5], 22.6%; in [7], 1.5%; in [8], 1.2%; in data set [10] it was 1.7%. The inhibition of growth at 20 µM was determined as 6.4% in data set [11] and 0.5% in data set [12]. For the same compound, in data set [3], the inhibition at 72 h, 20 µM was found to be 0.1%. The negative-log IC50 (pIC50) in data set [6] is less than 4.00. In data set [9], this compound registered a concentration for half-maximal inhibition (IC50) at 72 h of more than 100 µM.

Consider `CC(C)(C)OC(=O)/C=C1/C(=O)N(Cc2ccccc2)c2ccccc21`, for which the inhibition of growth at 20 µM turned out to be 87.1% in [1]; 78.4% in data set [4]; 88% in [5]; 82.1% in [7]; 88% in data set [8]; 87.9% in [10]. Also, the inhibition of growth at 20 µM is 58.9% in data set [11] and 91.7% in [12]. Moreover, in data set [3], the inhibition at 72 h, 20 µM worked out at 62%. Also, the pIC50 in data set [6] is 4.86. Further, in data set [9], the midpoint of inhibition, the IC50 at 72 h, lay at 5.03 µM.

On to `CC(C)c1ccc2c(c1)/C(=C\C(=O)OC(C)(C)C)C(=O)N2`, for which the inhibition of growth at 20 µM in data set [1] came out at 87.7%; in data set [4], 78.5%; in data set [5], 88.5%; in [7], 82.8%; in data set [8] it was 90.5%; in [10] it was 89.4%. The figures for the inhibition of growth at 20 µM in [11] and in data set [12] were 59.7% and 94.4%, respectively. Further, the inhibition at 72 h, 20 µM in [3] was found to be 63.8%. This compound also had a pIC50 in data set [6] of 5.28. Further, inhibition in data set [9] was half-maximal at 3.36 µM (IC50 at 72 h).

In the case of `COc1ccc2c(c1)/C(=C\C(=O)OC(C)(C)C)C(=O)N2`, the inhibition of growth at 20 µM in data set [1] came out at 87.6%; in [4], 78.7%; in [5] it was 87.7%; in data set [7], 82%; in [8] it was 90.1%; in [10], 89.6%. For the same compound, the inhibition of growth at 20 µM in data set [11] amounted to 59%; in data set [12], 94.2%. Besides, the inhibition at 72 h, 20 µM in [3] is 63.7%. Besides, the pIC50 in [6] was 5.21. Besides, in data set [9], the IC50 at 72 h came to 3.82 µM.

Regarding `CC(C)(C)OC(=O)/C=C1/C(=O)Nc2c(Cl)cccc21`, the inhibition of growth at 20 µM stood at 87.4% in [1]; 78% in data set [4]; 88.2% in [5]; 82.4% in data set [7]; 88.1% in [8]; 89.5% in data set [10]. Moreover, the inhibition of growth at 20 µM in [11] worked out at 59.3%; in data set [12], 93.7%. Also, the inhibition at 72 h, 20 µM in data set [3] amounted to 64%. Further, the pIC50 in [6] is 5.21. The compound also came in with an IC50 at 72 h in [9] of 4.8 µM.
